“Also recorded” adds a separate entry of the source. Blank lines part the entries; values can stand above or below the molecule they belong to.
Key:
[1] = tested on: human genome (ENCODE array); experiment: ChIP-chip, ENCODE tiled arrays; type: cell-based; conditions: doxorubicin treatment
Procedure, shortened: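 ChIP DNA from human cells expressing wild-type or ΔPHD2 JADE1L, with or without doxorubicin, was amplified, labelled and hybridised to […] human ENCODE tiled arrays. Analysis followed the array maker's standard protocol. Significant binding peaks were counted by position on the gene body, or by distance from TSS/TES when outside coding regions.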

native chromatin = experiment: Chromatin pull-down, yeast wild type native chromatin; type: binding; conditions: H3-tail dependent, western blot
Procedure, shortened: (§1)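 Immunopurified JADE1L or JADE1S complexes from co-transfected cells, normalised by gel, were incubated with purified native chromatin. Chromatin came from yeast (wild type or set1, lacking H3K4me) or from human cells.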

endogenous chromatin = experiment: In vivo association with endogenous chromatin; type: cell-based
Procedure, shortened: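 Tagged JADE1L or JADE1S complexes, wild-type or mutant, were immunopurified from co-transfected human cells. Co-purifying endogenous core histones and complex subunits were resolved by gel staining. Western blots with specific antibodies, including for H3K36me3, followed.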

human native chromatin = experiment: Chromatin pull-down, human native chromatin; type: binding
Procedure, shortened: as §1

[2] = tested on: native wild type chromatin; experiment: HAT assay on wild type yeast native chromatin; type: biochemical; conditions: chromatin 500 ng, fluorography
Procedure, shortened: (§2)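 For acetyltransferase reactions, wild-type or mutant JADE1 complexes were immunopurified from co-transfected cells. They were incubated with 500 ng of native chromatin purified from yeast cells. Assays otherwise followed an earlier published protocol.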

set1 chromatin = experiment: HAT assay on set1; type: biochemical, yeast; conditions: chromatin 500 ng, lacking H3K4me
Procedure, shortened: as §2

JADE1L binding at menin gene [1]: seems to be induced
Molecule: COc1cccc2c1C(=O)c1c(O)c3c(c(O)c1C2=O)C[C@@](O)(C(=O)CO)C[C@@H]3O[C@H]1C[C@H](N)[C@H](O)[C@H](C)O1 [doxorubicin]

binding to yeast native chromatin (native chromatin): efficiently pulled down yeast chromatin
B1: JADE1S: natural smaller 509 amino acid-protein produced by an abundant mRNA splice variant; dimeric complex with HBO1 (protein)
chain: MKRGRLPSSSEDSDDNGSLSTTWSQNSRSQHRRSSCSRHEDRKPSEVFRTDLITAMKLHDSYQLNPDEYYVLADPWRQEWEKGVQVPVSPGTIPQPVARVVSEEKSLMFIRPKKYIVSSGSEPPELGYVDIRTLADSVCRYDLNDMDAAWLELTNEEFKEMGMPELDEYTMERVLEEFEQRCYDNMNHAIETEEGLGIEYDEDVVCDVCQSPDGEDGNEMVFCDKCNICVHQACYGILKVPEGSWLCRTCALGVQPKCLLCPKKGGAMKPTRSGTKWVHVSCALWIPEVSIGSPEKMEPITKVSHIPSSRWALVCSLCNEKFGASIQCSVKNCRTAFHVTCAFDRGLEMKTILAENDEVKFKSYCPKHSSHRKPEESLGKGAAQENGAPECSPRNPLEPFASLEQNREEAHRVSVRKQKLQQLEDEFYTFVNLLDVARALRLPEEVVDFLYQYWKLKRKVNFNKPLITPKKDEEDNLAKREQDVLFRRLQLFTHLRQDLERVMIDTDTL
co-purification of core histones (endogenous chromatin; immunopurified complexes, gel staining): a full set of core histones co-purified | level of H3K36me3-containing chromatin bound in vivo (endogenous chromatin; western blot, relative to JADE1L): much higher; also recorded: significantly more H3K36me3 signal | binding to H3K36me3-containing human chromatin in vitro (human native chromatin): can bind H3K36me3-containing chromatin in vitro | HAT activity on wild type yeast chromatin [2]: much less active than the JADE1L complex | HAT activity on set1 yeast chromatin (set1 chromatin): highly active; also recorded: equivalent acetyltransferase activity
